Laboratory results: ChEMBL document CHEMBL5674890, “Selective inhibition of CBP/p300 HAT by A-485 results in suppression of lipogenesis and hepatic gluconeogenesis” (Cell Death Dis, 2020)
Calls of active or inactive are those of the source.

Key:
[1] = test system: Hepatocyte; experiment: Inhibition of glucogenesis in mouse primary hepatocytes stimulated with 100 uM 8-Br-cAMP assessed as effect on pAMPK protein expression at 3 uM measured after 1 hr by western blot analysis; format: functional, cell-based
Summary of the method: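 Primary hepatocytes from C57BL/6 mice, isolated by two-step perfusion, were co-treated with 3 μM A-485 and 100 μM 8-Br-cAMP for 1 h. Phospho-CREB, phospho-AMPK and phospho-TORC2 were detected by western blot of cell lysates. Three independent experiments; mean ± SEM.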

[2] = test system: Adipocyte; experiment: Inhibition of lipogenesis in mouse adipocytes isolated stromal vascular cells assessed as decrease in ACC mRNA expression measured after 24 hrs by RT-qPCR assay; format: functional, cell-based
Summary of the method: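 Stromal vascular cells came from collagenase-digested inguinal WAT of C57BL/6 mice and were grown in DMEM/F12 with 10% FBS. At confluence, differentiation used insulin 5 μg/ml, dexamethasone 1 μM and IBMX 0.5 mM for 48 h, then insulin alone for 6 days. Fully differentiated day-8 adipocytes were exposed to A-485 for 24 h. Transcripts were quantified by RT-qPCR.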

[3] = test system: Hepatocyte; experiment: Inhibition of lipogenesis in mouse primary hepatocytes assessed as decrease in FASN mRNA expression at 3 uM in presence of 100 nM insulin and 5 to 25 mM glucose measured after 18 hrs by RT-qPCR assay; format: functional, cell-based
Summary of the method: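 Primary hepatocytes isolated from C57BL/6 mice by two-step perfusion. Cells incubated 18 h with 3 μM inhibitor, with 0 or 100 nM insulin and 5 or 25 mM glucose. Transcripts quantified by SYBR Green RT-qPCR after Trizol RNA extraction; proteins by western blot of lysates. Mean ± SEM.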

[4] = test system: Hepatocyte; experiment: Inhibition of glucogenesis in mouse primary hepatocytes stimulated with 100 uM 8-Br-cAMP assessed as decrease in glucose production at 3 uM in combination with 2 mM metformin; format: functional, cell-based
Summary of the method: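 Primary mouse hepatocytes pretreated with 100 nM dexamethasone for 16 h. Glucose production then measured in glucose-free DMEM with 1 mM pyruvate, 10 mM lactate and 0.25% BSA, in the presence of 100 μM 8-Br-cAMP, with 3 μM compound plus 2 mM metformin. Medium glucose assayed colorimetrically. Three independent experiments.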

[5] = test system: Adipocyte; experiment: Inhibition of lipogenesis in mouse adipocytes isolated stromal vascular cells assessed as decrease in ChREBP mRNA expression measured after 24 hrs by RT-qPCR assay; format: functional, cell-based
Summary of the method: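 Stromal vascular cells from inguinal WAT of C57BL/6 mice, grown in DMEM/F12 + 10% FBS at 37 °C, 10% CO2. At confluence, induced 48 h with 5 μg/ml insulin, 1 μM dexamethasone, 0.5 mM isobutylmethylxanthine, then 6 days in 5 μg/ml insulin; fully differentiated day 8. Mature adipocytes exposed to inhibitor 24 h. Total RNA by Trizol, SYBR Green RT-qPCR; protein by western blot.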

[6] = species: Mus musculus; experiment: Inhibition of glucogenesis in mouse assessed as decrease in hepatic C/EBPalpha protein expression measured by western blot analysis; format: functional, organism-based
Summary of the method: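 Livers from vehicle- or treated mice (ip 20 mg·kg−1·day−1 for 7 days) homogenized in lysis buffer; FOXO1 and C/EBPα analysed by western blot.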

[7] = test system: Mus musculus; experiment: Inhibition of lipogenesis in C57BL/6 mouse supplemented with high-fat diet assessed as decrease in LPL mRNA expression at 20 mg/kg/day, ip administered for 1 week measured measured by RT-qPCR assay; format: functional, organism-based; details: time 1.0 weeks
Summary of the method: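 Male C57BL/6 mice were fed high-fat diet for 14 weeks from 5 weeks of age, then injected ip with 20 mg·kg−1·day−1 for 7 days or given vehicle. Epididymal and inguinal WAT were weighed, examined by H&E, and analysed. Transcripts were measured by Trizol/SYBR Green RT-qPCR; proteins by western blot. n = 5–9; mean ± SEM.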

[8] = target: CREB-binding protein/Histone acetyltransferase p300 (Homo sapiens) (UniProt Q09472+Q92793); experiment: Inhibition of CBP/p300 in human HepG2 cells assessed as increase in FOXO1 and COP1 interaction at 3 uM; format: cell-based
Sequence of CREB-binding protein/Histone acetyltransferase p300 (Homo sapiens) (Q09472 whole entry, looked up): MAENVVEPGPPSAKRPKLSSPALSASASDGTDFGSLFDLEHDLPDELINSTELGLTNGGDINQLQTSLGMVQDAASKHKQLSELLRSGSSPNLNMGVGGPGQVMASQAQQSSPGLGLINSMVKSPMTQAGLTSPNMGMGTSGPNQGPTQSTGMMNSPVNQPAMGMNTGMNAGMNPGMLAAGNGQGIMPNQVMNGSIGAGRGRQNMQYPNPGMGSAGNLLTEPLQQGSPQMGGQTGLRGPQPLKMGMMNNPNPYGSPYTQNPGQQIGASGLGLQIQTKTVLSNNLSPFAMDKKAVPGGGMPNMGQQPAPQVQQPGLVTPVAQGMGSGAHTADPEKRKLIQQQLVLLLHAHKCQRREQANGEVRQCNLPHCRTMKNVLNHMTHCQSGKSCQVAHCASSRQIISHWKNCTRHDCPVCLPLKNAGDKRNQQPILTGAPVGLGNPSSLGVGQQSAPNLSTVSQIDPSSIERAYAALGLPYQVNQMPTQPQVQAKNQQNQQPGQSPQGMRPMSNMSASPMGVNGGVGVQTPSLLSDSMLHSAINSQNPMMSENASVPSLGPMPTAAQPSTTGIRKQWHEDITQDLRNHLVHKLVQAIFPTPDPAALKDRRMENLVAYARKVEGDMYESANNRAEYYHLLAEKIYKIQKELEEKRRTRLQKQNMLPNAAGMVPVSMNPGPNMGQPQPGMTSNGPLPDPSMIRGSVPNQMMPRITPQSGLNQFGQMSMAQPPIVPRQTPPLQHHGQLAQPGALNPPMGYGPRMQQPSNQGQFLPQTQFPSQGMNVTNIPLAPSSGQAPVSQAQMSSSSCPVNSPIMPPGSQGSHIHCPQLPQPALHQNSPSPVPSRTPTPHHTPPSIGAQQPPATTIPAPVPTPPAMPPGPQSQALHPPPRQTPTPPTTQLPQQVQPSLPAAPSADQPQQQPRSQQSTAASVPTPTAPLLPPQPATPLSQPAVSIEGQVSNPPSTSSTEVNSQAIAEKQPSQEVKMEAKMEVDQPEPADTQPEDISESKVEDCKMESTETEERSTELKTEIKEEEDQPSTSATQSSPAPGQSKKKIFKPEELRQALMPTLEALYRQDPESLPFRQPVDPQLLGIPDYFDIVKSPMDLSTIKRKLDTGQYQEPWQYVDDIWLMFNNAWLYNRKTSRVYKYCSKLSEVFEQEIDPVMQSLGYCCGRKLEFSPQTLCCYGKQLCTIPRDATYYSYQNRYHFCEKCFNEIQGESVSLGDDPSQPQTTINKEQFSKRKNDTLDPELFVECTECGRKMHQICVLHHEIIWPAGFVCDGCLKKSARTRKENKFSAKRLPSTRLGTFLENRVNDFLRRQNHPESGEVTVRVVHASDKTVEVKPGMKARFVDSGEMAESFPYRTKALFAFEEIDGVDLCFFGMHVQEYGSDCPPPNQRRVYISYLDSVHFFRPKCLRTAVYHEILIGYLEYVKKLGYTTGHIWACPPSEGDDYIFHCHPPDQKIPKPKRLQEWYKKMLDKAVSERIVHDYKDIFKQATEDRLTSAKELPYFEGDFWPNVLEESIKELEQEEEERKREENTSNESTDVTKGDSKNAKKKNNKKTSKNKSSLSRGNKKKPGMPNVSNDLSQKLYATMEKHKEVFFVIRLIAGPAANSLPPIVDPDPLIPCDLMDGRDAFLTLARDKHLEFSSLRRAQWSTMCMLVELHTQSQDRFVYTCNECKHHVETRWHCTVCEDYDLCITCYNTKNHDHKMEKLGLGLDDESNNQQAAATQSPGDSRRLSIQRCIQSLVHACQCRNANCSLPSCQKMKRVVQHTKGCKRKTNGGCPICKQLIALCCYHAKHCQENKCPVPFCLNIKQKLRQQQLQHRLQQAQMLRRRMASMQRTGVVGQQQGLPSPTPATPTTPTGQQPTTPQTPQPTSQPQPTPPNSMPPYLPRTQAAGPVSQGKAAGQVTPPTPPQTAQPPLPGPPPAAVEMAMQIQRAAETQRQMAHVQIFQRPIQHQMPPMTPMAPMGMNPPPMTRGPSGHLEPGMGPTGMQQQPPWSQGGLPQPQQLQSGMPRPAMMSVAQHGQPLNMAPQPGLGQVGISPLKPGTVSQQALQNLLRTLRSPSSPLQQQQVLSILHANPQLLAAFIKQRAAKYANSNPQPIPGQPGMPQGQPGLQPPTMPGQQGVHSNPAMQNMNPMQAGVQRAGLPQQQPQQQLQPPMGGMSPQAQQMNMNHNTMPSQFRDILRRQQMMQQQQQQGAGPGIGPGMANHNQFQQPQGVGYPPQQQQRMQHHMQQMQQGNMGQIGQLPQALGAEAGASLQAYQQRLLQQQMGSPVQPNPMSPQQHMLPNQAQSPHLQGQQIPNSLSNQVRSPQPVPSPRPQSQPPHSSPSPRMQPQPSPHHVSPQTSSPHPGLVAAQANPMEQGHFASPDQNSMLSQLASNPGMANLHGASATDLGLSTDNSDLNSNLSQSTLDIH
Sequence of CREB-binding protein/Histone acetyltransferase p300 (Homo sapiens) (Q92793 whole entry, looked up): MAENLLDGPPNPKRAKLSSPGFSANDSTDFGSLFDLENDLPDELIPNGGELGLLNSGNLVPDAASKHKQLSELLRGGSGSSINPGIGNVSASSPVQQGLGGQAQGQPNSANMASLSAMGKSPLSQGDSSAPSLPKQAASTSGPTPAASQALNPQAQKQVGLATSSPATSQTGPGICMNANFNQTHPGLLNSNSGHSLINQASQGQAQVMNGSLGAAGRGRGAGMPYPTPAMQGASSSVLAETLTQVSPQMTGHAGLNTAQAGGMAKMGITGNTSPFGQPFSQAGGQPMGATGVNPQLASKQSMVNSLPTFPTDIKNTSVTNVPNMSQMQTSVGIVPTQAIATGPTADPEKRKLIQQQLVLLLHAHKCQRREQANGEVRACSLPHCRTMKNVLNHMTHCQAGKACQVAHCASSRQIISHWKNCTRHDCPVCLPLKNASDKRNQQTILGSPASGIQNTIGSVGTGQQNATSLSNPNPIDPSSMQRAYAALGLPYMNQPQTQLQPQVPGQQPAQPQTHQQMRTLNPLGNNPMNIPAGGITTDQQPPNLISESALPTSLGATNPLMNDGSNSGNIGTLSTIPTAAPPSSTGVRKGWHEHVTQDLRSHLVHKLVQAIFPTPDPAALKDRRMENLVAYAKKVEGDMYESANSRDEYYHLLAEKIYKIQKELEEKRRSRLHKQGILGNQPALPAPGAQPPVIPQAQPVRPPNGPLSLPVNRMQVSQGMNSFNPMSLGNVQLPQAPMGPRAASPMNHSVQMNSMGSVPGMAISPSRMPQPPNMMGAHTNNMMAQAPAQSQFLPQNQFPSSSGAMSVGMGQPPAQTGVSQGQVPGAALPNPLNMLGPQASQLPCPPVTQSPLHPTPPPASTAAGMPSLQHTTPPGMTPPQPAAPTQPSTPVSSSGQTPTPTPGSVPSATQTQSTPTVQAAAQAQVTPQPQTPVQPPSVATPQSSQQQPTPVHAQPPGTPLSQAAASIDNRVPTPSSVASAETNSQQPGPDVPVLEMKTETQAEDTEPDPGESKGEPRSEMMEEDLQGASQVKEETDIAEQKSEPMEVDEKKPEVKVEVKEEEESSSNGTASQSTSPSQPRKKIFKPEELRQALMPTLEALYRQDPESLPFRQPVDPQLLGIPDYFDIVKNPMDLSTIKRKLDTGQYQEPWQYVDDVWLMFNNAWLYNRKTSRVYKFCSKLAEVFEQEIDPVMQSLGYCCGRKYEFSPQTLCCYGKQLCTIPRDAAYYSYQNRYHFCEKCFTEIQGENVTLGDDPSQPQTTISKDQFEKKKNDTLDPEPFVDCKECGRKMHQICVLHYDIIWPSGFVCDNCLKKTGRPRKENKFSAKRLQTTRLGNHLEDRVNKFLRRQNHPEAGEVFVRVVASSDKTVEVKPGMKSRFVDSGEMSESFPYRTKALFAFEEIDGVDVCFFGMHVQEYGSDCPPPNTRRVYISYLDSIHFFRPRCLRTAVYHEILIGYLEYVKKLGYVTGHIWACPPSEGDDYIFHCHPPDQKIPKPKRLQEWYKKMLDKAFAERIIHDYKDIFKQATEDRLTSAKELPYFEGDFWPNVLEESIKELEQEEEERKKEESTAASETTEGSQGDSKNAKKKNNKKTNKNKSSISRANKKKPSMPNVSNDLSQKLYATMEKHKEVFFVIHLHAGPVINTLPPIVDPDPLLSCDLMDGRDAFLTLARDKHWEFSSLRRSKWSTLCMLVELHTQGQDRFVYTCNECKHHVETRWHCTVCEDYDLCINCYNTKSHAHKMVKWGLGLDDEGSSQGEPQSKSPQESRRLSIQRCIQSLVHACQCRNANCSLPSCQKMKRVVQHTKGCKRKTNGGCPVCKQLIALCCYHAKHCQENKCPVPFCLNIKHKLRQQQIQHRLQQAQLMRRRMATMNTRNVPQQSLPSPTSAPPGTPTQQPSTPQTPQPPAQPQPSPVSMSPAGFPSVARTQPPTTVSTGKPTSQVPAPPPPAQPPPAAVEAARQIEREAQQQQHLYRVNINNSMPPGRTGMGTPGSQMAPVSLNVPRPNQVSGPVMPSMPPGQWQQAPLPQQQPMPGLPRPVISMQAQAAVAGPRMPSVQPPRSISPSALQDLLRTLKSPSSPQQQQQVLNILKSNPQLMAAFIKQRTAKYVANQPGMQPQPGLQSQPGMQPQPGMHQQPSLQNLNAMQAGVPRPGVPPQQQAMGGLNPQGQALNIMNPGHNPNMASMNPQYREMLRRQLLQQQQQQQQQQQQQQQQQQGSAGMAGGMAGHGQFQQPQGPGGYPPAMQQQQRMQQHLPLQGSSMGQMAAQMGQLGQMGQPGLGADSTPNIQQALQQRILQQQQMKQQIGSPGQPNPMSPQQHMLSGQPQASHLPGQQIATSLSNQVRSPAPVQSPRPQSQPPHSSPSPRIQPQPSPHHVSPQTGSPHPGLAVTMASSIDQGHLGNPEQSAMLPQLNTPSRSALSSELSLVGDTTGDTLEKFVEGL
Summary of the method: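 HepG2 cells treated with 3 μM compound. FOXO1–COP1 interaction assessed by immunoprecipitation: lysate with antibody 2 h, then protein A/G beads overnight at 4 °C, followed by western blot.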

[9] = test system: Mus musculus; experiment: Inhibition of lipogenesis in C57BL/6 mouse supplemented with normal chow diet assessed as decrease in ACC mRNA expression at 20 mg/kg/day, ip administered for 1 week measured by RT-qPCR assay; format: functional, organism-based; details: time 1.0 weeks
Summary of the method: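 Eight-week-old male C57BL/6 mice on normal chow were given 20 mg·kg−1·day−1 ip daily for 7 days or vehicle. Epididymal WAT was collected. Lipogenic, adipogenic and fatty-acid-oxidation transcripts were quantified by Trizol extraction and SYBR Green RT-qPCR. FAS, ACC, PPARγ and C/EBPα protein were assessed by western blot. n = 5–9; mean ± SEM.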

[10] = test system: Hepatocyte; experiment: Inhibition of glucogenesis in mouse primary hepatocytes stimulated with 100 uM 8-Br-cAMP assessed as decrease in C/EBPalpha protein expression at 3 uM measured after 12 hrs by western blot analysis; format: functional, cell-based
Summary of the method: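 Primary mouse hepatocytes incubated 12 h with 3 μM compound and 100 μM 8-Br-cAMP. Lysates western blotted for FOXO1, C/EBPα or PGC1α. Three independent experiments.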

[11] = test system: Hepatocyte; experiment: Inhibition of lipogenesis in mouse primary hepatocytes assessed as decrease in FAS protein expression at 3 uM in presence of 100 nM insulin and 5 to 25 mM glucose measured after 18 hrs by western blot analysis; format: functional, cell-based
[12] = test system: Mus musculus; experiment: Anti-obesity activity in C57BL/6 mouse supplemented with normal chow diet assessed effect on total lean mass at 20 mg/kg/day, ip administered for 1 week measured by EchoMRI live analysis; format: functional, organism-based; details: time 1.0 weeks
Summary of the method: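 Normal-chow male C57BL/6 mice, 8 weeks old, ip 20 mg·kg−1·day−1 daily for 7 days. Total lean and fat mass measured in live animals by EchoMRI. Mean ± SEM, n = 5–9.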

[13] = test system: Mus musculus; experiment: Inhibition of hepatic lipogenesis in C57BL/6 mouse supplemented with normal chow diet assessed as decrease in ChREBP protein expression at 20 mg/kg/day, ip administered for 1 week measured by western blot analysis; format: functional, organism-based; details: time 1.0 weeks
Summary of the method: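 Normal-chow male C57BL/6 mice, 8 weeks old, were injected ip at 20 mg·kg−1·day−1 daily for 7 days or given vehicle. Liver tissue was homogenized in lysis buffer, and FAS and ChREBP protein were assessed by western blot. n = 5–9.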

[14] = test system: Mus musculus; experiment: Anti-obesity activity in 6 hrs fasted C57BL/6 mouse supplemented with normal chow diet assessed as effect on insulin sensitivity at 20 mg/kg/day, ip administered for 1 week measured by insulin tolerance test; format: functional, organism-based; details: time 1.0 weeks
Summary of the method: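 Insulin tolerance test in normal-chow male C57BL/6 mice (8 weeks), after 7 days of ip dosing at 20 mg·kg−1·day−1. 6 h fast, then insulin 0.75 UI/kg body weight ip; blood glucose followed. Mean ± SEM, n = 5–9.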

[15] = test system: Mus musculus; experiment: Anti-obesity activity in C57BL/6 mouse supplemented with normal chow diet assessed as decrease in hepatic G6Pc mRNA expression at 20 mg/kg/day, ip administered for 1 week measured a by RT-qPCR assay; format: functional, organism-based; details: time 1.0 weeks
Summary of the method: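 Liver G6Pc mRNA in 8-week-old normal-chow male C57BL/6 mice after 7 days ip at 20 mg·kg−1·day−1. Trizol RNA extraction, SYBR Green RT-qPCR. Mean ± SEM, n = 5–9.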

CNC(=O)Nc1ccc2c(c1)CCS21OC(=O)N(CC(=O)N(Cc2ccc(F)cc2)[C@@H](C)C(F)(F)F)C1=O (stereo not given in full)
inactive: inhibition [1] | Activity [12] | Activity [14]
active: inhibition [2] | inhibition [3] | inhibition [4] | inhibition [5] | inhibition [6] | inhibition [7] | inhibition [8] | inhibition [9] | inhibition [10] | inhibition [11] | inhibition [13] | Activity [15]
